Active and inactive are the calls of the source. The calls are words filed in the database; no cut-off is given here.
Biological target: T1, RAC-gamma serine/threonine-protein kinase (Homo sapiens, UniProt Q9Y243)
Assay: Inhibition of AKT3 in presence of 0.2 uM ATP
Conditions: not given
In short: (§1)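 Biochemical kinase IC50s, each run with ATP at or below its Km.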

T1 sequence (Q9Y243 whole entry): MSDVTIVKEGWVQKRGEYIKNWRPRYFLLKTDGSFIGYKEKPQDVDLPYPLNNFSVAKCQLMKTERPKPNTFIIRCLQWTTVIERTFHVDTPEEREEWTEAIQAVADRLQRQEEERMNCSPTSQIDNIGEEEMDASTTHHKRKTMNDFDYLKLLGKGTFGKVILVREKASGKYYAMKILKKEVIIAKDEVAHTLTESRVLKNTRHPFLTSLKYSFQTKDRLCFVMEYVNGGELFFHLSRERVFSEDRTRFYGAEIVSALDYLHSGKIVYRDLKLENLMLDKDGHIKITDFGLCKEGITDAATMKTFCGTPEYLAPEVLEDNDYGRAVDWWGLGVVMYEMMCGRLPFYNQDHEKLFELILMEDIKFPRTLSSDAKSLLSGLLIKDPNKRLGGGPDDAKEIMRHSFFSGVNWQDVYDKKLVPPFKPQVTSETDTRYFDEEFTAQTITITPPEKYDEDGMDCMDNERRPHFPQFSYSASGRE

| SMILES | IC50 |
| --- | --- |
| CCCNc1nccc(-c2ccc(C(=O)NCCc3ccc(Cl)cc3Cl)s2)n1 | > 25000 nM |
| CNc1nccc(-c2ccc(C(=O)N[C@@H](Cc3ccc(Cl)cc3Cl)C(=O)OC)s2)n1 | 2400 nM |
| CNc1nccc(-c2ccc(C(=O)NCC(c3ccccc3)c3ccccc3)s2)n1 | > 25000 nM |
| CCNc1nccc(-c2ccc(C(=O)NCCc3ccc(Cl)cc3Cl)s2)n1 | 1500 nM |
| CNc1nccc(-c2ccc(C(=O)N[C@H](CCN)Cc3ccc(Cl)cc3Cl)s2)n1 | 27 nM |
| CNc1nccc(-c2ccc(C(=O)NC(CN)Cc3ccc(Cl)cc3Cl)s2)n1 (stereo unspecified) | 4.8 nM |
| CNc1nccc(-c2ccc(C(=O)N[C@H](CO)Cc3ccc(Cl)cc3Cl)s2)n1 | 280 nM |
| CNc1nccc(-c2ccc(C(=O)NCC(C)c3ccc(Cl)cc3Cl)s2)n1 (stereo unspecified) | 660 nM |
| CNc1nccc(-c2ccc(C(=O)N[C@@H](Cc3ccc(Cl)cc3Cl)CN(C)C)s2)n1 | 11 nM |
| CNc1nccc(-c2ccc(C(=O)NCCN(C)C)s2)n1 | 7000 nM |
| CCC(CNC(=O)c1ccc(-c2ccnc(NC)n2)s1)c1ccc(Cl)cc1Cl (stereo unspecified) | 1000 nM |
| CNc1nccc(-c2ccc(CNCCc3ccc(Cl)cc3Cl)s2)n1 | 5200 nM |
| CNc1nccc(-c2ccc(S(=O)(=O)NCCc3ccc(Cl)cc3Cl)s2)n1 | > 25000 nM |
| CN(C)c1nccc(-c2ccc(C(=O)NCCc3ccc(Cl)cc3Cl)s2)n1 | > 25000 nM |
| Nc1nccc(-c2ccc(C(=O)NCCc3ccc(Cl)cc3Cl)s2)n1 | 610 nM |

The remaining lines, values ahead:

| IC50 | SMILES |
| --- | --- |
| 5000 nM | CNc1nccc(-c2ccc(C(=O)NCCc3ccccc3)s2)n1 |
| > 25000 nM | CNc1nccc(-c2ccc(C(=O)NCCc3ccc(OC)cc3)s2)n1 |
| 2300 nM | CNc1nccc(-c2ccc(NC(=O)CCc3ccc(F)cc3)s2)n1 |
| 4700 nM | CNc1nccc(-c2ccc(C(=O)NCc3ccc(F)cc3)s2)n1 |
| > 25000 nM | CNc1nccc(-c2ccc(C(=O)NCCc3ccncc3)s2)n1 |
| 990 nM | CNc1nccc(-c2ccc(C(=O)NCCc3ccc(Cl)cc3Cl)s2)n1 |
| 820 nM | CNc1nccc(-c2ccc(C(=O)N[C@H](C)Cc3ccc(Cl)cc3Cl)s2)n1 |
| 5400 nM | CNc1nccc(-c2ccc(C(=O)NCCc3cccc(Cl)c3)s2)n1 |
| 2800 nM | CNc1nccc(-c2ccc(C(=O)NC[C@@H](N)c3ccccc3)s2)n1 |
| 1100 nM | CNc1nccc(-c2ccc(C(=O)NCCc3ccc(Cl)cc3)s2)n1 |
| 2100 nM | CNc1nccc(-c2ccc(NC(=O)NCc3ccc(Cl)cc3Cl)s2)n1 |
| > 25000 nM | CNc1nccc(-c2ccc(C(=O)Nc3ccc(F)cc3)s2)n1 |
| 2600 nM | CNc1nccc(-c2ccc(C(=O)NCCc3ccc(Br)cc3)s2)n1 |
| 18000 nM | CNc1nccc(-c2ccc(C(=O)NCCCc3ccc(F)cc3)s2)n1 |
| 3000 nM | CNc1nccc(-c2ccc(C(=O)NCCc3ccc(F)cc3)s2)n1 |
| > 25000 nM | CNc1nccc(-c2ccc(C(=O)NCCc3ccc(C)cc3)s2)n1 |
| 19000 nM | CNc1nccc(-c2ccc(C(=O)NCCc3ccc(S(N)(=O)=O)cc3)s2)n1 |
| 1300 nM | CNc1nccc(-c2ccc(C(=O)NCCN)s2)n1 |
| 2900 nM | CNc1nccc(-c2ccc(C(=O)NCCc3ccccc3Cl)s2)n1 |
| 7400 nM | CNc1nccc(-c2ccc(NC(=O)OCc3ccc(F)cc3)s2)n1 |
| 240 nM | CNc1nccc(-c2ccc(C(=O)N[C@@H](CN)Cc3ccc(Cl)cc3Cl)s2)n1 |

Biological target: RAC-alpha serine/threonine-protein kinase (Homo sapiens, UniProt P31749)
Assay: Inhibition of AKT1
Conditions: not given
In short: as §1

Sequence of RAC-alpha serine/threonine-protein kinase (P31749 whole entry): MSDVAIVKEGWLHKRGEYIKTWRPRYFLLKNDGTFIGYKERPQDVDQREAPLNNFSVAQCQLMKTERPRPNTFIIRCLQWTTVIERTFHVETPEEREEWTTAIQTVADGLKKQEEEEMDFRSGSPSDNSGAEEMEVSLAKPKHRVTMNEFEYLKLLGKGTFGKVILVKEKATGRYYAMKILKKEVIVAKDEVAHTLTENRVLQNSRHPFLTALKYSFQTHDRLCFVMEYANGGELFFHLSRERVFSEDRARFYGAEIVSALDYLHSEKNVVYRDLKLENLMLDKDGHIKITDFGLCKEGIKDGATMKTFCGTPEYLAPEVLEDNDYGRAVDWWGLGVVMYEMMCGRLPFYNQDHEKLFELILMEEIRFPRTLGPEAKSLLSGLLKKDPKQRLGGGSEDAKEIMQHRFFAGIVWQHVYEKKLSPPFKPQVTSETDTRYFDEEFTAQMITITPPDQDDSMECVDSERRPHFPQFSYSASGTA

| IC50 | SMILES |
| --- | --- |
| 6 nM | CNc1nccc(-c2ccc(C(=O)N[C@H](CN)Cc3ccc(Cl)cc3Cl)s2)n1 |

Biological target: T1, RAC-gamma serine/threonine-protein kinase
Assay: Inhibition of AKT3
Conditions: not given
In short: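 Kinase IC50 determined in a biochemical kinase assay with ATP at or below its Km.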

| IC50 | SMILES |
| --- | --- |
| 3 nM | CNc1nccc(-c2ccc(C(=O)N[C@H](CN)Cc3ccc(Cl)cc3Cl)s2)n1 |

Biological target: T2, cAMP-dependent protein kinase (PKA) (Homo sapiens, UniProt P22694+P17612+P22612)
Assay: Inhibition of PKA
Type: protein assay
Conditions: not given
In short: as §1

| IC50 | SMILES |
| --- | --- |
| 0.1 nM | CNc1nccc(-c2ccc(C(=O)N[C@H](CN)Cc3ccc(Cl)cc3Cl)s2)n1 |

Biological target: Mast/stem cell growth factor receptor Kit (Homo sapiens, UniProt P10721)
Assay: Inhibition of Kit
Conditions: not given

Sequence of Mast/stem cell growth factor receptor Kit (P10721 whole entry): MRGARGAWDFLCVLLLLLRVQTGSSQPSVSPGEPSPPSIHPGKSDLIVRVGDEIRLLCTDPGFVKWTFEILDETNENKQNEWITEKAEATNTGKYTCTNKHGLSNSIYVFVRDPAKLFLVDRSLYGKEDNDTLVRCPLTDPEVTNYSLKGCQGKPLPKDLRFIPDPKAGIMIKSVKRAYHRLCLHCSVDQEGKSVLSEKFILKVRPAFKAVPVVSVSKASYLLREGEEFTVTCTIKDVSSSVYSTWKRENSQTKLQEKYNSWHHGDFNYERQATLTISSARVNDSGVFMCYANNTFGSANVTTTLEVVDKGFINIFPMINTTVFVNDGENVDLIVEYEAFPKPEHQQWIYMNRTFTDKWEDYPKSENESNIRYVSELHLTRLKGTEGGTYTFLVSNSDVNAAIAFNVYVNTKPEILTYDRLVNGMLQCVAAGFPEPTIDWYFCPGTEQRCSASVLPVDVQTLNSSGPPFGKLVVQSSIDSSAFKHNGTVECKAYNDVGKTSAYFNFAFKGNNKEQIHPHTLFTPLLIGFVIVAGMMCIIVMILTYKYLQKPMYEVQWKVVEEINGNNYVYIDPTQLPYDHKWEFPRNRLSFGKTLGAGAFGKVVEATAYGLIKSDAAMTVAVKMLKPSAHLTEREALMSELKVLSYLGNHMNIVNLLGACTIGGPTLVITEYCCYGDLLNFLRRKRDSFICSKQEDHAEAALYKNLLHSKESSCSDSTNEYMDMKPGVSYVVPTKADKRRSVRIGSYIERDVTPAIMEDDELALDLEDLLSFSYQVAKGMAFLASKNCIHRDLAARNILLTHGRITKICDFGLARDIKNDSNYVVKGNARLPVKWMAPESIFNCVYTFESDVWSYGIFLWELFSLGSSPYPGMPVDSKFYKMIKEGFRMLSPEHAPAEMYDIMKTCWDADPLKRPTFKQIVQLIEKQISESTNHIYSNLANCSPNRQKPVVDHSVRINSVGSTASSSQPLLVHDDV

| IC50 | SMILES |
| --- | --- |
| 110 nM | CNc1nccc(-c2ccc(C(=O)N[C@H](CN)Cc3ccc(Cl)cc3Cl)s2)n1 |

Biological target: Hepatocyte growth factor receptor (Homo sapiens, UniProt P08581)
Assay: Inhibition of Met
Conditions: not given
In short: as §1

Sequence of Hepatocyte growth factor receptor (P08581 whole entry): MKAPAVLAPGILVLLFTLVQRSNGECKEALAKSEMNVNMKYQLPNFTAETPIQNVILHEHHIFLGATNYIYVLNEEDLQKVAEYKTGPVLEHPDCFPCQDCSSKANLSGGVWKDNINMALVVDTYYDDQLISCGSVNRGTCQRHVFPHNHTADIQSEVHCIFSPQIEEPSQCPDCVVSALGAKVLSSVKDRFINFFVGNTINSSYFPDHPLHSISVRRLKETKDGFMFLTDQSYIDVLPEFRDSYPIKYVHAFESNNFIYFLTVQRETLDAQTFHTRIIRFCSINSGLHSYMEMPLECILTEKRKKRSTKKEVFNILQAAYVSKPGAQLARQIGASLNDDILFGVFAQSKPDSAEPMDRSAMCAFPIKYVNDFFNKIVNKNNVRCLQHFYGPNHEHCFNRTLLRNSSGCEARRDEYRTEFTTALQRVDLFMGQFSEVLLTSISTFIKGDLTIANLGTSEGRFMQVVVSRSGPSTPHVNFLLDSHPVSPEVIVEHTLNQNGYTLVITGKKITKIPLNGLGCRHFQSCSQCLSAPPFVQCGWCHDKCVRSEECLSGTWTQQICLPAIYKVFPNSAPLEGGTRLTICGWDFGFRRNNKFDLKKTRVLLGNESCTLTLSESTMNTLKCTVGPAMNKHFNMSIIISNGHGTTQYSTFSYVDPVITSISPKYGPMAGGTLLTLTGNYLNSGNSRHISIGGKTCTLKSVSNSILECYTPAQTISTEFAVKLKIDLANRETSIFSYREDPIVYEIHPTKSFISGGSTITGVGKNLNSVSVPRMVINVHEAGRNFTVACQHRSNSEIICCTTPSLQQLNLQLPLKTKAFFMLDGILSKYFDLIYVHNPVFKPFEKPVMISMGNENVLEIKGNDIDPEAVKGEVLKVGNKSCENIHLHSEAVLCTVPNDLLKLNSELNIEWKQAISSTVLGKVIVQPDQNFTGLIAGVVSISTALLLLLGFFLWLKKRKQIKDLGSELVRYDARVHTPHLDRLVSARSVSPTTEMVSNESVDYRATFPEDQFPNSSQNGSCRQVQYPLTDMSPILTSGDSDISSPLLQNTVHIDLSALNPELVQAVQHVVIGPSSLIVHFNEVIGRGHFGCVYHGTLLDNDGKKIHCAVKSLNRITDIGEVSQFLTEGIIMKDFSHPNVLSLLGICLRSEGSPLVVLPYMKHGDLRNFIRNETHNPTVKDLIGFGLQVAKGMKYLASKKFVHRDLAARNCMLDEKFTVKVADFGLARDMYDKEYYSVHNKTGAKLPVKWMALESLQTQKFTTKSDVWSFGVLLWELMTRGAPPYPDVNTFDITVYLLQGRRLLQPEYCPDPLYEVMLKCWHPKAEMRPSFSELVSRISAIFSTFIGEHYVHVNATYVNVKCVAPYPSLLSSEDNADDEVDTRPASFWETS

| IC50 | SMILES |
| --- | --- |
| 1100 nM | CNc1nccc(-c2ccc(C(=O)N[C@H](CN)Cc3ccc(Cl)cc3Cl)s2)n1 |

Biological target: Protein kinase C alpha type (Homo sapiens, UniProt P17252)
Assay: Inhibition of PKCa
Conditions: not given

| IC50 | SMILES |
| --- | --- |
| 66 nM | CNc1nccc(-c2ccc(C(=O)N[C@H](CN)Cc3ccc(Cl)cc3Cl)s2)n1 |

Biological target: Calcium/calmodulin-dependent protein kinase type II subunit alpha (Homo sapiens, UniProt Q9UQM7)
Assay: Inhibition of CamK2alpha
Conditions: not given
In short: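 IC50 from an in vitro kinase assay with ATP at or below its Km.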

Sequence of Calcium/calmodulin-dependent protein kinase type II subunit alpha (Q9UQM7 whole entry): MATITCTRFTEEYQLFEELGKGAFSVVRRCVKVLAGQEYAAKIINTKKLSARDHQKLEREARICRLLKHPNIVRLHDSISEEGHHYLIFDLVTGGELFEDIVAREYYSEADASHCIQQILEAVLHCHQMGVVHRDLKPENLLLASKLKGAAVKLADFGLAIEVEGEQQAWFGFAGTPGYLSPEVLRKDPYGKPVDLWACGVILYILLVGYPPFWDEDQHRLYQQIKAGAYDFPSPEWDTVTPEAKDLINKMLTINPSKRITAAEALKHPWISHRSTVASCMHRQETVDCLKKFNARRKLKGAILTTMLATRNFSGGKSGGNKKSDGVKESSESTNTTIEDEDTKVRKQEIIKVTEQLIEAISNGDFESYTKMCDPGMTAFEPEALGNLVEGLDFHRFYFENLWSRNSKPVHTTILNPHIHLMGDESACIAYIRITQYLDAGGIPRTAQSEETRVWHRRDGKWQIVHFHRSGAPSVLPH

| IC50 | SMILES |
| --- | --- |
| 8 µM | CNc1nccc(-c2ccc(C(=O)N[C@H](CN)Cc3ccc(Cl)cc3Cl)s2)n1 |

Biological target: Mitogen-activated protein kinase 3 (Homo sapiens, UniProt P27361)
Assay: Inhibition of ERK1
Conditions: not given
In short: as §1

Sequence of Mitogen-activated protein kinase 3 (P27361 whole entry): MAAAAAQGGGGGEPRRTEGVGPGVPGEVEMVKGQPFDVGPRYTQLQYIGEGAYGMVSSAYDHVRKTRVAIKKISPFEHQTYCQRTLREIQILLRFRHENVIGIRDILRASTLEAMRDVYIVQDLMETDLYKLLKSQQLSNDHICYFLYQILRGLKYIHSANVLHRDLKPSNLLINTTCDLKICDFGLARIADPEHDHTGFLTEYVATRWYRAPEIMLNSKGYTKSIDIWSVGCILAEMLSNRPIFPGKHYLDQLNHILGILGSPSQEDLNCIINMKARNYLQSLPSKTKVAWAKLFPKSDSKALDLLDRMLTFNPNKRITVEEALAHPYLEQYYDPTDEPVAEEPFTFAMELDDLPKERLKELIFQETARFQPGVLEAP

| IC50 | SMILES |
| --- | --- |
| 400 nM | CNc1nccc(-c2ccc(C(=O)N[C@H](CN)Cc3ccc(Cl)cc3Cl)s2)n1 |

Biological target: RAF proto-oncogene serine/threonine-protein kinase (Homo sapiens, UniProt P04049)
Assay: Inhibition of RAF1
Conditions: not given
In short: as §1

| IC50 | SMILES |
| --- | --- |
| > 10 µM | CNc1nccc(-c2ccc(C(=O)N[C@H](CN)Cc3ccc(Cl)cc3Cl)s2)n1 |

System: DOV13
Assay: Antiproliferative activity against human DOV13 cell line
Type: functional, cell-based
Conditions: not given

| SMILES | EC50 |
| --- | --- |
| CNc1nccc(-c2ccc(C(=O)N[C@H](CN)Cc3ccc(Cl)cc3Cl)s2)n1 | 1000 nM |

Biological target: T3, Serine/threonine-protein kinase AKT (Homo sapiens, UniProt P31751+Q9Y243+P31749)
Assay: Activity against AKT-mediated GSK3 S9P phosphorylation in human DOV13 cell line
Type: functional, cell-based
Conditions: not given

| EC50 | SMILES |
| --- | --- |
| 320 nM | CNc1nccc(-c2ccc(C(=O)N[C@H](CN)Cc3ccc(Cl)cc3Cl)s2)n1 |

Biological target: T3, Serine/threonine-protein kinase AKT
Assay: Activity against AKT-mediated PRAS40 T246P phosphorylation in human DOV13 cell line
Type: functional, cell-based
Conditions: not given

| EC50 | SMILES |
| --- | --- |
| 160 nM | CNc1nccc(-c2ccc(C(=O)N[C@H](CN)Cc3ccc(Cl)cc3Cl)s2)n1 |

Biological target: T2, cAMP-dependent protein kinase (PKA)
Assay: Inhibitory activity against PKA in human UACC903 cell line at 10 nM
Type: functional, cell-based
Conditions: UACC-903
In short: (§2)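 UACC903 melanoma cells were pre-incubated with the test compound at various concentrations for 45 min, then stimulated with 7 μM forskolin for 15 min before lysis. Lysates were Western blotted for phospho-VASP as the PKA read-out, with phospho-MDM2 as the AKT read-out.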

| Activity | SMILES |
| --- | --- |
| Active | CNc1nccc(-c2ccc(C(=O)N[C@H](CN)Cc3ccc(Cl)cc3Cl)s2)n1 |

Biological target: T2, cAMP-dependent protein kinase (PKA)
Assay: Inhibitory activity against PKA in human UACC903 cell line at 33 nM
Type: functional, cell-based
Conditions: UACC-903
In short: as §2

| Activity | SMILES |
| --- | --- |
| Active | CNc1nccc(-c2ccc(C(=O)N[C@H](CN)Cc3ccc(Cl)cc3Cl)s2)n1 |

Biological target: T3, Serine/threonine-protein kinase AKT
Assay: Activity against AKT-mediated S6RP S235/236P phosphorylation in human DOV13 cell line
Type: functional, cell-based
Conditions: not given

| EC50 | SMILES |
| --- | --- |
| 370 nM | CNc1nccc(-c2ccc(C(=O)N[C@H](CN)Cc3ccc(Cl)cc3Cl)s2)n1 |

Source: ChEMBL document CHEMBL1146851, “Discovery of 2-pyrimidyl-5-amidothiophenes as potent inhibitors for AKT: synthesis and SAR studies” (Bioorg Med Chem Lett, 2006)
